log10cfu, Activity and Drug uptake data for 4 compounds are collected here from ChEMBL document CHEMBL1143400, “A diarylquinoline drug active on the ATP synthase of Mycobacterium tuberculosis” (Science, 2005).

For data set [1], the system named is Mycobacterium tuberculosis. Nature of the data set: Antimycobacterial activity against Mycobacterium tuberculosis H37Rv infected Swiss mouse assessed as reduction of bacterial count in spleen at 25 mg/kg 5 times weekly for 4 weeks. The data set is classed as functional. The gist of the method: (§1)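 Nonestablished infection model in mice. Oral dosing began the day after inoculation, given 5 times per week for 4 weeks; one 12.5 mg/kg group was dosed once weekly. Mice were killed on day 28 and lung and spleen CFU counted, with untreated controls taken at day 1. Means ± SD; pairwise comparisons by Bonferroni's method.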

In data set [2] the test system is Mycobacterium tuberculosis. The data set is described as follows: Antimycobacterial activity against Mycobacterium tuberculosis H37Rv infected Swiss mouse assessed as reduction of bacterial count in lungs at 25 mg/kg 5 times weekly for 4 weeks. It is filed as functional. The method in brief:
as §1

The test system of data set [3] is Mycobacterium tuberculosis. Nature of the data set: Antimycobacterial activity against Mycobacterium tuberculosis H37Rv infected Swiss mouse assessed as spleen weight at 25 mg/kg 5 times weekly for 4 weeks. It is filed as functional.
In a further data set the test system is Plasma. The data set is described as follows: Drug level in human plasma. It is filed as ADME, cell-free.
Data set [4] deals with Mycobacterium tuberculosis. Nature of the data set: Antimycobacterial activity against Mycobacterium tuberculosis H37Rv infected Swiss mouse assessed as reduction of bacterial count in spleen at 10 mg/kg after 12 days infection weekly 5 times for 1 month. The data set is classed as functional.
Data set [5] deals with Mycobacterium tuberculosis. The data set is described as follows: Antimycobacterial activity against Mycobacterium tuberculosis H37Rv infected Swiss mouse assessed as spleen weight at 10 mg/kg after 12 days of infection weekly 5 times for 8 weeks. The data set is classed as functional.
Data set [6] has as its system Mycobacterium tuberculosis. Nature of the data set: Antimycobacterial activity against Mycobacterium tuberculosis H37Rv infected Swiss mouse assessed as spleen weight at 10 mg/kg after 12 days infection weekly 5 times for 1 month. It is filed as functional.
Data set [7] relates to Mycobacterium tuberculosis. The data set is described as follows: Antimycobacterial activity against Mycobacterium tuberculosis H37Rv infected Swiss mouse assessed as reduction of bacterial count in lungs at 10 mg/kg after 12 days infection weekly 5 times for 1 month. The data set is classed as functional. The method in brief: (§2)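 Established infection model in mice. Treatment started 12 to 14 days after inoculation, given 5 times per week. Mice were killed on day 12 just before treatment, on day 42 (1 month of therapy) and on day 70 (2 months), and lung CFU counted. Means ± SD; pairwise comparisons by Bonferroni's method.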

Data set [8] deals with Mycobacterium tuberculosis. The data set is described as follows: Antimycobacterial activity against Mycobacterium tuberculosis H37Rv infected Swiss mouse assessed as reduction of bacterial count in lungs at 10 mg/kg after 12 days of infection weekly 5 times for 8 weeks. The data set is classed as functional. The method in brief: as §2
The test system of data set [9] is Mycobacterium tuberculosis. Nature of the data set: Antimycobacterial activity against Mycobacterium tuberculosis H37Rv infected Swiss mouse assessed as spleen weight at 75 mg/kg 5 times weekly for 4 weeks. The data set is classed as functional.
Data set [10] deals with Mycobacterium tuberculosis. Nature of the data set: Antimycobacterial activity against Mycobacterium tuberculosis H37Rv infected Swiss mouse assessed as reduction of bacterial count in lungs at 50 mg/kg 5 times weekly for 4 weeks. It is filed as functional. The method in brief: as §1
For data set [11], the system named is Mycobacterium tuberculosis. Nature of the data set: Antimycobacterial activity against Mycobacterium tuberculosis H37Rv infected Swiss mouse assessed as reduction of bacterial count in lungs at 100 mg/kg 5 times weekly for 4 weeks. The data set is classed as functional. The gist of the method:
as §1

Data set [12] concerns Mycobacterium tuberculosis. Nature of the data set: Antimycobacterial activity against Mycobacterium tuberculosis H37Rv infected Swiss mouse assessed as spleen weight at 100 mg/kg 5 times weekly for 4 weeks. It is filed as functional.
The subject of data set [13] is Mycobacterium tuberculosis. Nature of the data set: Antimycobacterial activity against Mycobacterium tuberculosis H37Rv infected Swiss mouse assessed as reduction of bacterial count in spleen at 100 mg/kg 5 times weekly for 4 weeks. It is filed as functional. The method in brief: as §1
The subject of data set [14] is Mycobacterium tuberculosis. The data set is described as follows: Antimycobacterial activity against Mycobacterium tuberculosis H37Rv infected Swiss mouse assessed as reduction of bacterial count in spleen at 50 mg/kg 5 times weekly for 4 weeks. It is filed as functional. The gist of the method:
as §1

Data set [15] relates to Mycobacterium tuberculosis. Nature of the data set: Antimycobacterial activity against Mycobacterium tuberculosis H37Rv infected Swiss mouse assessed as spleen weight at 50 mg/kg 5 times weekly for 4 weeks. It is filed as functional.
Data set [16] concerns Mycobacterium tuberculosis. The data set is described as follows: Antimycobacterial activity against Mycobacterium tuberculosis H37Rv infected Swiss mouse assessed as reduction of bacterial count in spleen at 75 mg/kg 5 times weekly for 4 weeks. It is filed as functional. The gist of the method:
as §1

The subject of data set [17] is Mycobacterium tuberculosis. Nature of the data set: Antimycobacterial activity against Mycobacterium tuberculosis H37Rv infected Swiss mouse assessed as reduction of bacterial count in lungs at 75 mg/kg 5 times weekly for 4 weeks. The data set is classed as functional. The gist of the method:
as §1

Data set [18] has as its system Mus musculus. Nature of the data set: Toxicity in Mycobacterium tuberculosis H37Rv infected Swiss mouse at 100 mg/kg 5 times weekly for 4 weeks. The data set is classed as organism-based. On the set-up: dose 100 mg/kg. The settings on record: in vivo, 672 h.
In data set [19] the test system is Mus musculus. The data set is described as follows: Toxicity in Mycobacterium tuberculosis H37Rv infected Swiss mouse at 75 mg/kg 5 times weekly for 4 weeks. On the set-up: dose 75 mg/kg. It is filed as organism-based. The settings on record: in vivo, 672 h.
In data set [20] the test system is Mus musculus. Nature of the data set: Toxicity in Mycobacterium tuberculosis H37Rv infected Swiss mouse at 12.5 mg/kg 5 times weekly for 4 weeks. On the set-up: dose 12.5 mg/kg. The settings on record: in vivo, 672 h. It is filed as organism-based.
Data set [21] concerns Mus musculus. Nature of the data set: Toxicity in Mycobacterium tuberculosis H37Rv infected Swiss mouse at 50 mg/kg 5 times weekly for 4 weeks. The data set is classed as organism-based. On the set-up: dose 50 mg/kg. The settings on record: in vivo, 672 h.
In data set [22] the test system is Mus musculus. Nature of the data set: Toxicity in Mycobacterium tuberculosis H37Rv infected Swiss mouse at 25 mg/kg 5 times weekly for 4 weeks. The data set is classed as organism-based. The settings on record: in vivo, 672 h. On the set-up: dose 25 mg/kg.

Bounds are passed on as bounds.

For `NNC(=O)c1ccncc1` [ISONIAZID], the log10cfu was determined as 3.05 mg in [1] and 1.75 mg in data set [2]. In data set [3], the Activity is 185 mg.

`CO[C@H]1/C=C/O[C@@]2(C)Oc3c(C)c(O)c4c(O)c(c(/C=N/N5CCN(C)CC5)c(O)c4c3C2=O)NC(=O)/C(C)=C\C=C\[C@H](C)[C@H](O)[C@@H](C)[C@@H](O)[C@@H](C)[C@H](OC(C)=O)[C@@H]1C` [RIFAMPIN] displayed a Drug uptake in the data set on Plasma below 0.001 µg/mL. Further, the log10cfu is 4.72 in data set [4], 4.05 in data set [7] and 1.89 in [8]. For the same compound, the Activity in data set [5] is on record as 391 mg; in data set [6] it was 466 mg.

For `COc1nc2ccc(Br)cc2cc1[C@@H](c1ccccc1)[C@@](O)(CCN(C)C)c1cccc(F)c1`, the Activity came out at 197 mg in data set [9], 206 mg in data set [12] and 278 mg in data set [15]. Besides, the log10cfu in data set [10] is recorded as 5.2; in data set [11] it was 3.63; in data set [13], 3.63; in data set [14], 4.68; in [16], 4.04; in data set [17], 4.32.

As to `COc1nc2ccc(Br)cc2cc1[C@@H](c1ccccc1)[C@@](O)(CCN(C)C)c1ccccc1`, the Activity entry with Mus musculus [18] was “Non-toxic”; in data set [9] it was 390 mg; in data set [12], 424 mg; in the data set on Mus musculus [19] it was “Non-toxic”; in the data set on Mus musculus [20], “Non-toxic”; in the data set with Mus musculus [21] it was “Non-toxic”. For the same compound, the Activity is recorded as 410 mg in data set [15] and “Non-toxic” with Mus musculus [22]. Besides, the log10cfu in [10] was 6.4; in [11], 6.1; in data set [13], 5.68; in [14], 5.78; in data set [16], 5.72; in [17], 6.03.
